MIC and zone of inhibition data for 6 compounds are collected here from ChEMBL document CHEMBL1287779, “Indium(III) chloride catalyzed three-component coupling reaction: a novel synthesis of 2-substituted aryl(indolyl)kojic acid derivatives as potent antifungal and antibacterial agents” (2010).

As usually defined, the MIC is the lowest concentration that inhibits growth of the organism. A low value points to a more susceptible organism.

Assay type in all cases: functional
One experiment relates to Bacillus subtilis. The experiment is described as follows: Antibacterial activity against Bacillus subtilis MTCC 441 by broth dilution method. In a few lines:
(§1)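 MIC determined by broth dilution following NCCL standards. Penicillin and streptomycin were tested in parallel under identical conditions.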
Background: Dilution methods test growth across graded concentrations, often in twofold steps.

For experiment [1], the system named is Aspergillus niger. The experiment is described as follows: Antifungal activity against Aspergillus niger MTCC 282 assessed as zone of inhibition at 100 ug by agar well diffusion method. The settings on record: read-out: IZ. In a few lines: (§2)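 Agar well diffusion on potato dextrose agar. Plates were spread with 0.5 mL of a week-old culture of the test organism, and 6 mm wells were cut with a cork borer. Compounds were dissolved in DMSO at different concentrations and added to the wells, with controls included. Plates were held at 27 °C for 48 h, and inhibition zone diameters were read in mm. Three to four replicates per treatment.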
On the technique in general: In agar diffusion tests the substance spreads into inoculated agar from a disc or well.

Experiment [2] deals with Rhizopus arrhizus. The experiment is described as follows: Antifungal activity against Rhizopus oryzae MTCC 262 assessed as zone of inhibition at 150 ug by agar well diffusion method. To be noted: read-out: IZ. In a few lines: as §2
Experiment [3] relates to Candida albicans. The experiment is described as follows: Antifungal activity against Candida albicans MTCC 227 assessed as zone of inhibition at 150 ug by agar well diffusion method. To be noted: read-out: IZ. In a few lines: as §2
Experiment [4] concerns Diutina rugosa. The experiment is described as follows: Antifungal activity against Candida rugosa NCIM 3462 assessed as zone of inhibition at 100 ug by agar well diffusion method. To be noted: read-out: IZ. In a few lines:
as §2

Experiment [5] concerns Saccharomyces cerevisiae. The experiment is described as follows: Antifungal activity against Saccharomyces cerevisiae MTCC 36 assessed as zone of inhibition at 100 ug by agar well diffusion method. To be noted: read-out: IZ. In a few lines:
as §2

The test system of experiment [6] is Staphylococcus epidermidis. The experiment is described as follows: Antibacterial activity against Staphylococcus epidermidis MTCC 2639 by broth dilution method. The gist of the method:
as §1

Another experiment has as its system Staphylococcus aureus. The experiment is described as follows: Antibacterial activity against Staphylococcus aureus MTCC 96 by broth dilution method. The gist of the method:
as §1

Experiment [7] has as its system Aspergillus niger. The experiment is described as follows: Antifungal activity against Aspergillus niger MTCC 282 assessed as zone of inhibition at 150 ug by agar well diffusion method. To be noted: read-out: IZ. The gist of the method: as §2
Experiment [8] relates to Diutina rugosa. The experiment is described as follows: Antifungal activity against Candida rugosa NCIM 3462 assessed as zone of inhibition at 150 ug by agar well diffusion method. The settings on record: read-out: IZ. The gist of the method: as §2
Another experiment concerns Klebsiella pneumoniae. The experiment is described as follows: Antibacterial activity against Klebsiella pneumoniae MTCC 618 by broth dilution method. The gist of the method:
as §1

Experiment [9] concerns Rhizopus arrhizus. The experiment is described as follows: Antifungal activity against Rhizopus oryzae MTCC 262 assessed as zone of inhibition at 100 ug by agar well diffusion method. The settings on record: read-out: IZ. The gist of the method:
as §2

A further experiment has as its system Pseudomonas aeruginosa. The experiment is described as follows: Antibacterial activity against Pseudomonas aeruginosa MTCC 741 by broth dilution method. In a few lines: as §1
The next experiment relates to Escherichia coli. The experiment is described as follows: Antibacterial activity against Escherichia coli MTCC 443 by broth dilution method. In a few lines:
as §1

The subject of experiment [10] is Candida albicans. The experiment is described as follows: Antifungal activity against Candida albicans MTCC 227 assessed as zone of inhibition at 100 ug by agar well diffusion method. The settings on record: read-out: IZ. The gist of the method: as §2
The test system of experiment [11] is Saccharomyces cerevisiae. The experiment is described as follows: Antifungal activity against Saccharomyces cerevisiae MTCC 36 assessed as zone of inhibition at 150 ug by agar well diffusion method. To be noted: read-out: IZ. In a few lines: as §2

Values after ≈ are worked out from the molar mass of the structure shown.

With `COc1cc(C(c2oc(CO)cc(=O)c2O)c2c(C)[nH]c3ccccc23)ccc1O` (stereo unspecified), the MIC (in the experiment on Bacillus subtilis; in [6]; against Staphylococcus aureus; in the experiment with Klebsiella pneumoniae; in the experiment on Pseudomonas aeruginosa; against Escherichia coli) was 150 µg/mL (≈ 368 µM) each time. For the same compound, the zone of inhibition at 100 µg/disc in the experiment with Aspergillus niger [1], in the experiment with Diutina rugosa [4], in the experiment on Saccharomyces cerevisiae [5], in the experiment on Rhizopus arrhizus [9] and in the experiment with Candida albicans [10] was 0 mm each time. The zone of inhibition at 150 µg/disc with Rhizopus arrhizus [2], with Candida albicans [3], in the experiment with Aspergillus niger [7], with Diutina rugosa [8] and with Saccharomyces cerevisiae [11] was 0 mm each time.
`COc1ccc(C(c2oc(CO)cc(=O)c2O)c2c(C)[nH]c3ccccc23)cc1` (stereo unspecified): the MIC (against Bacillus subtilis; in experiment [6]; against Staphylococcus aureus; in the experiment with Klebsiella pneumoniae; against Pseudomonas aeruginosa; with Escherichia coli) was 150 µg/mL (≈ 383 µM) each time. The zone of inhibition at 100 µg/disc in the experiment with Aspergillus niger [1], in the experiment on Diutina rugosa [4], with Saccharomyces cerevisiae [5], with Rhizopus arrhizus [9] and in the experiment with Candida albicans [10] was 0 mm throughout. Also, the zone of inhibition at 150 µg/disc in the experiment with Rhizopus arrhizus [2], with Candida albicans [3], with Aspergillus niger [7], in the experiment with Diutina rugosa [8] and in the experiment with Saccharomyces cerevisiae [11] was 0 mm each time.
On to `O=c1cc(CO)oc(C(c2cccc(Oc3ccccc3)c2)c2c[nH]c3ccccc23)c1O` (stereo unspecified), for which the MIC in the experiment on Bacillus subtilis worked out at 150 µg/mL (≈ 341 µM); in [6], 18.8 µg/mL (≈ 42.7 µM); with Staphylococcus aureus, 37.5 µg/mL (≈ 85.3 µM); against Klebsiella pneumoniae, 75 µg/mL (≈ 171 µM); in the experiment with Pseudomonas aeruginosa, 75 µg/mL (≈ 171 µM); in the experiment on Escherichia coli, 75 µg/mL (≈ 171 µM). The zone of inhibition at 100 µg/disc was determined as 11 mm in the experiment with Aspergillus niger [1]; 13 mm in the experiment on Diutina rugosa [4]; 14 mm with Saccharomyces cerevisiae [5]; 7 mm in the experiment with Rhizopus arrhizus [9]; 14 mm with Candida albicans [10]. Besides, the zone of inhibition at 150 µg/disc was found to be 10 mm in the experiment on Rhizopus arrhizus [2]; 19 mm with Candida albicans [3]; 16 mm with Aspergillus niger [7]; 18 mm with Diutina rugosa [8]; 19 mm with Saccharomyces cerevisiae [11].
Consider `O=c1cc(CO)oc(C(c2ccccc2)c2c[nH]c3ccccc23)c1O` (stereo unspecified), for which the minimal inhibitory concentration (MIC) against Bacillus subtilis is 150 µg/mL (≈ 432 µM); in [6] it was 150 µg/mL (≈ 432 µM); in the experiment with Staphylococcus aureus, 150 µg/mL (≈ 432 µM); in the experiment with Klebsiella pneumoniae, 75 µg/mL (≈ 216 µM); against Pseudomonas aeruginosa it was 150 µg/mL (≈ 432 µM); against Escherichia coli it was 150 µg/mL (≈ 432 µM). For the same compound, the zone of inhibition at 100 µg/disc turned out to be 10 mm in the experiment on Aspergillus niger [1]; 6 mm in the experiment on Diutina rugosa [4]; 0 mm with Saccharomyces cerevisiae [5]; 0 mm with Rhizopus arrhizus [9]; 0 mm in the experiment with Candida albicans [10]. Besides, the zone of inhibition at 150 µg/disc with Rhizopus arrhizus [2] stood at 0 mm; in the experiment on Candida albicans [3], 0 mm; in the experiment on Aspergillus niger [7], 14 mm; in the experiment with Diutina rugosa [8] it was 9 mm; in the experiment with Saccharomyces cerevisiae [11], 0 mm.
In the case of `O=c1cc(CO)oc(C(c2ccccc2O)c2c(-c3ccccc3)[nH]c3ccccc23)c1O` (stereo unspecified), the MIC against Bacillus subtilis came out at 150 µg/mL (≈ 341 µM); in [6], 150 µg/mL (≈ 341 µM); in the experiment with Staphylococcus aureus, 4.68 µg/mL (≈ 10.6 µM); against Klebsiella pneumoniae it was 75 µg/mL (≈ 171 µM); against Pseudomonas aeruginosa, 18.8 µg/mL (≈ 42.7 µM); in the experiment on Escherichia coli, 37.5 µg/mL (≈ 85.3 µM). The zone of inhibition at 100 µg/disc was 0 mm with Aspergillus niger [1]; 0 mm with Diutina rugosa [4]; 12 mm in the experiment with Saccharomyces cerevisiae [5]; 0 mm in the experiment on Rhizopus arrhizus [9]; 10 mm with Candida albicans [10]. In addition, the zone of inhibition at 150 µg/disc in the experiment on Rhizopus arrhizus [2] was found to be 0 mm; with Candida albicans [3], 14 mm; with Aspergillus niger [7], 0 mm; in the experiment with Diutina rugosa [8], 0 mm; in the experiment with Saccharomyces cerevisiae [11], 16 mm.
Take `Cc1[nH]c2ccccc2c1C(c1ccc(Cl)cc1)c1oc(CO)cc(=O)c1O` (stereo unspecified): the MIC came out at 150 µg/mL (≈ 379 µM) against Bacillus subtilis; 18.8 µg/mL (≈ 47.4 µM) in experiment [6]; 37.5 µg/mL (≈ 94.7 µM) in the experiment with Staphylococcus aureus; 75 µg/mL (≈ 189 µM) against Klebsiella pneumoniae; 18.8 µg/mL (≈ 47.4 µM) against Pseudomonas aeruginosa; 18.8 µg/mL (≈ 47.4 µM) against Escherichia coli. Also, the zone of inhibition at 100 µg/disc in the experiment with Aspergillus niger [1] is 8 mm; with Diutina rugosa [4] it was 0 mm; in the experiment on Saccharomyces cerevisiae [5], 0 mm; with Rhizopus arrhizus [9], 7 mm; in the experiment with Candida albicans [10], 0 mm. Further, the zone of inhibition at 150 µg/disc in the experiment on Rhizopus arrhizus [2] worked out at 10 mm; in the experiment on Candida albicans [3] it was 0 mm; in the experiment with Aspergillus niger [7], 12 mm; in the experiment on Diutina rugosa [8], 0 mm; in the experiment on Saccharomyces cerevisiae [11] it was 0 mm.
